In brackets after ≈: the same amount, converted by molar mass.
Tests used:
[1] = Cytotoxicity against african green monkey Vero cells assessed as minimum concentration required to cause microscopically detectable alteration after 2 days; assay type: cell-based; conditions: chlorocebus sabaeus, read-out: Activity
[2] = test system: Human respirovirus 3; assay: Antiviral activity against Para influenza-3 virus infected in african green monkey Vero cells assessed as protection against virus-induced cytopathogenicity after 2 days; assay type: functional, organism-based; conditions: Human respirovirus 3, Vero, 48 h
[3] = test system: Mammalian orthoreovirus 1; assay: Antiviral activity against Reovirus-1 infected in african green monkey Vero cells assessed as protection against virus-induced cytopathogenicity after 2 days; assay type: functional, organism-based; conditions: Mammalian orthoreovirus 1, Vero, 48 h
[4] = test system: Sindbis virus; assay: Antiviral activity against Sindbis virus infected in african green monkey Vero cells assessed as protection against virus-induced cytopathogenicity after 2 days; assay type: functional, organism-based; conditions: 48 h
[5] = test system: Coxsackievirus B4; assay: Antiviral activity against Coxsackie virus B4 infected in african green monkey Vero cells assessed as protection against virus-induced cytopathogenicity after 2 days; assay type: functional, organism-based; conditions: Enterovirus B, 48 h
[6] = test system: Punta Toro virus; assay: Antiviral activity against Punta Toro virus infected in african green monkey Vero cells assessed as protection against virus-induced cytopathogenicity after 2 days; assay type: functional, organism-based; conditions: 48 h
[7] = Cytotoxicity against human HeLa cells assessed as minimum concentration required to cause microscopically detectable alteration after 2 days; assay type: cell-based; conditions: read-out: Activity
[8] = test system: Vesicular stomatitis virus; assay: Antiviral activity against Vesicular stomatitis virus infected in human HeLa cells assessed as protection against virus-induced cytopathogenicity after 2 days; assay type: functional, organism-based; conditions: 48 h
[9] = test system: Coxsackievirus B4; assay: Antiviral activity against Coxsackie virus B4 infected in human HeLa cells assessed as protection against virus-induced cytopathogenicity after 2 days; assay type: functional, organism-based; conditions: Enterovirus B, 48 h
[10] = test system: Respiratory syncytial virus; assay: Antiviral activity against Respiratory syncytial virus infected in human HeLa cells assessed as protection against virus-induced cytopathogenicity after 2 days; assay type: functional, organism-based; conditions: 48 h
[11] = Cytotoxicity against human HEL cells assessed as minimum concentration required to cause microscopically detectable alteration after 2 days; assay type: cell-based; conditions: read-out: Activity
[12] = test system: Human alphaherpesvirus 1; assay: Antiviral activity against Herpes simplex virus-1 KOS infected in human HEL cells assessed as protection against virus-induced cytopathogenicity after 2 days; assay type: functional, organism-based; conditions: Human alphaherpesvirus 1, KOS, 48 h
[13] = test system: Human alphaherpesvirus 2; assay: Antiviral activity against Herpes simplex virus-2 G infected in human HEL cells assessed as protection against virus-induced cytopathogenicity after 2 days; assay type: functional, organism-based; conditions: Human alphaherpesvirus 2, strain G, 48 h
[14] = test system: Vesicular stomatitis virus; assay: Antiviral activity against Vesicular stomatitis virus infected in human HEL cells assessed as protection against virus-induced cytopathogenicity after 2 days; assay type: functional, organism-based; conditions: 48 h
[15] = test system: Human alphaherpesvirus 1; assay: Antiviral activity against acyclovir-resistant TK deficient Herpes simplex virus-1 KOS infected in human HEL cells assessed as protection against virus-induced cytopathogenicity after 2 days; assay type: functional, organism-based; conditions: Human alphaherpesvirus 1, KOS, 48 h
[16] = Cytotoxicity against cat CRFK cells by MTS assay; assay type: cell-based, Felis catus
In short: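 In uninfected CRFK cells, the 50% cytotoxic concentration was derived from cell viability measured by the colorimetric formazan-based MTS assay.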

[17] = test system: Feline infectious peritonitis virus; assay: Antiviral activity against Feline coronavirus FIPV infected in cat CRFK cells assessed as protection against virus-induced cytopathogenicity after 2 days by MTS assay; assay type: functional, cell-based; conditions: Alphacoronavirus 1, CRFK, 48 h
[18] = test system: Felid alphaherpesvirus 1; assay: Antiviral activity against Feline herpes virus infected in cat CRFK cells assessed as protection against virus-induced cytopathogenicity after 2 days by MTS assay; assay type: functional, organism-based; conditions: Felid alphaherpesvirus 1, CRFK, 48 h
[19] = test system: Influenza A virus; assay: Antiviral activity against influenza A virus H1N1 infected in MDCK cells assessed as protection against virus-induced cytopathogenicity at 100 ug/ml after 2 days; assay type: functional, organism-based
In short: (§1)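 Infected MDCK cells were treated. […] N.A. means not active at the highest concentration tested or at a subtoxic concentration.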

[20] = test system: Influenza A virus; assay: Antiviral activity against Influenza A virus H3N2 infected in MDCK cells assessed as protection against virus-induced cytopathogenicity at 100 ug/ml after 2 days; assay type: functional, organism-based; in short: as §1
[21] = test system: Influenza B virus; assay: Antiviral activity against influenza B virus infected in MDCK cells assessed as protection against virus-induced cytopathogenicity at 100 ug/ml after 2 days; assay type: functional, organism-based; in short: as §1
[22] = test system: MDCK; assay: Cytotoxicity against MDCK cells by MTS assay; assay type: cell-based, Canis lupus familiaris; conditions: dog, mdck
In short: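 In Madin Darby canine kidney cells, the 50% cytotoxic concentration was derived from cell viability measured by the colorimetric formazan-based MTS assay.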

[23] = Cytotoxicity against MDCK cells assessed as minimum concentration required to cause microscopically detectable alteration after 2 days; assay type: cell-based, Canis lupus familiaris; conditions: dog, read-out: Activity
[24] = test system: Influenza A virus; assay: Antiviral activity against influenza A virus H1N1 infected in MDCK cells assessed as cell viability at 100 ug/ml after 2 days by MTS assay; assay type: functional, organism-based
[25] = test system: Influenza A virus; assay: Antiviral activity against Influenza A virus H3N2 infected in MDCK cells assessed as cell viability at 100 ug/ml after 2 days by MTS assay; assay type: functional, organism-based
[26] = test system: Influenza B virus; assay: Antiviral activity against influenza B virus infected in MDCK cells assessed as cell viability at 100 ug/ml after 2 days by MTS assay; assay type: functional, organism-based

| Structure (SMILES) | MCC at 48 h [1] | EC50 [2] | EC50 [3] | EC50 [5] | MCC at 48 h [7] | EC50 [8] | EC50 [9] | MCC at 48 h [11] | EC50 [13] | EC50 [14] | EC50 [15] | EC50 [17] | EC50 [18] | EC50 [19] | EC50 [20] | EC50 [21] | EC50 [24] | EC50 [25] | EC50 [26] | CC50 ([16]; CRFK cells, read-out: CC50) | also measured |
| --- | --- | --- | --- | --- | --- | --- | --- | --- | --- | --- | --- | --- | --- | --- | --- | --- | --- | --- | --- | --- | --- |
| Nc1ncnc2c1ncn2C[C@H](O)CO [(S)-DHPA] | > 250 µg/mL | > 250 µg/mL | > 250 µg/mL | > 250 µg/mL | > 250 µg/mL | > 250 µg/mL | > 250 µg/mL | – | – | – | – | – | – | – | – | – | – | – | – | – | EC50 [4]: > 250 µg/mL; EC50 [6]: > 250 µg/mL; EC50 [10]: > 250 µg/mL |
| O=c1c2ccccc2nc(-c2ccccc2)n1/N=C/c1cccc([N+](=O)[O-])c1 | 20 µg/mL | > 4 µg/mL | > 4 µg/mL | > 4 µg/mL | 20 µg/mL | > 4 µg/mL | > 4 µg/mL | ≥ 20 µg/mL | > 20 µg/mL | > 20 µg/mL | > 20 µg/mL | > 4 µg/mL | > 4 µg/mL | Not Active | Not Active | Not Active | Not Active | Not Active | Not Active | – | EC50 [12]: > 20 µg/mL; EC50 [4]: > 4 µg/mL; EC50 [6]: > 4 µg/mL; CC50 ([16]; crfk): 13.8 µg/mL (≈ 37.3 µM); EC50 [10]: > 4 µg/mL; CC50 [22]: > 100 µg/mL; MCC at 48 h [23]: 20 µg/mL |
| CN(C)c1ccc(/C=N/n2c(-c3ccccc3)nc3ccccc3c2=O)cc1 | – | > 20 µg/mL | > 20 µg/mL | – | – | – | > 20 µg/mL | – | – | > 20 µg/mL | > 20 µg/mL | – | > 100 µg/mL | Not Active | Not Active | Not Active | Not Active | Not Active | Not Active | – | – |
| C/C(=N\n1c(-c2ccccc2)nc2ccccc2c1=O)c1ccc(Cl)cc1 | 100 µg/mL | > 20 µg/mL | > 20 µg/mL | > 20 µg/mL | 100 µg/mL | > 20 µg/mL | – | 100 µg/mL | – | – | > 20 µg/mL | – | > 100 µg/mL | Not Active | Not Active | Not Active | Not Active | Not Active | Not Active | – | – |
| N=C(N)NCCC[C@H](N)C(=O)O [ARGININE] | – | – | – | – | – | – | – | – | – | – | – | 2.6 µg/mL (≈ 14.9 µM) | 1.6 µg/mL (≈ 9.18 µM) | – | – | – | – | – | – | > 100 µg/mL | – |
| O=c1[nH]c(=O)n([C@H]2C[C@H](O)[C@@H](CO)O2)cc1/C=C/Br [BRIVUDINE] | – | – | – | – | – | – | – | > 250 µg/mL | 50 µg/mL (≈ 150 µM) | > 250 µg/mL | – | – | – | – | – | – | – | – | – | – | – |
| CC(=O)N[C@H]1[C@H](OOP(=O)(O)OP(=O)(O)OC[C@H]2O[C@@H](n3ccc(=O)[nH]c3=O)[C@H](O)[C@@H]2O)O[C@H](CO)[C@@H](O)[C@@H]1O[C@](C)(OP(=O)(O)O)C(=O)O | – | – | – | – | – | – | – | – | – | – | – | 11.7 µg/mL (≈ 14.8 µM) | 53.1 µg/mL (≈ 67.1 µM) | – | – | – | – | – | – | > 100 µg/mL | – |
| Nc1nc2c(ncn2COC(CO)CO)c(=O)[nH]1 [GANCICLOVIR] | – | – | – | – | – | – | – | > 100 µg/mL | 0.07 µg/mL (≈ 0.274 µM) | > 100 µg/mL | 2 µg/mL (≈ 7.84 µM) | > 100 µg/mL | 0.8 µg/mL (≈ 3.13 µM) | – | – | – | – | – | – | > 100 µg/mL | EC50 [12]: 0.05 µg/mL (≈ 0.196 µM) |

From ChEMBL document CHEMBL1287642, “Synthesis, antiviral activity and cytotoxicity evaluation of Schiff bases of some 2-phenyl quinazoline-4(3)H-ones” (Eur J Med Chem, 2010)
